Measurements: ChEMBL document CHEMBL1145983, “Novel indolyl aryl sulfones active against HIV-1 carrying NNRTI resistance mutations: synthesis and SAR studies” (J Med Chem, 2003)

Experiments:
[1] = tested on: C8166; assay: Anti-HIV activity to reduce the amount of p24 in WT IIIB infected C8166 cells; type: functional, cell-based; settings: Homo sapiens
How it was run: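 HIV-1 IIIB came from supernatants of persistently infected H9/IIIB cells; stock 4.5 × 10^6 CCID50/mL. Acutely infected C8166 cells (1 × 10^4/well) were incubated at 37 °C with or without compound dilutions. p24 was measured by immunoenzymatic kit. Value is the concentration reducing p24 by 90%; mean of three experiments.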

[2] = tested on: C8166; assay: Anti-HIV activity to reduce the amount of p24 in C8166 cells infected with efavirenz resistance strain K103R, V179D, and P225H.; type: functional, cell-based, Homo sapiens
How it was run: (§1)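 Efavirenz-resistant K103R-V179D-P225H virus came from IIIB passaged in C8166 cells with efavirenz (up to 2 µM); stock 3.0 × 10^5 CCID50/mL. Acutely infected C8166 cells (1 × 10^4/well) were incubated at 37 °C with or without compound dilutions. p24 was measured by immunoenzymatic kit. Value is the concentration giving 90% p24 reduction; mean of three experiments.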

[3] = tested on: MT4; assay: Cytotoxicity, reducing the vaiability of mock-infected cells; type: functional; settings: Homo sapiens
[4] = tested on: MT-4 (Homo sapiens); assay: Anti-HIV activity to protect MT-4 cells from cytopathogenicity induced by HIV-1 K103N-Y181C (MTT method)
[5] = tested on: Human immunodeficiency virus 1; assay: Anti-HIV activity protecting MT-4 cells from HIV-1 induced cytopathogenicity; type: functional, organism-based; settings: Human immunodeficiency virus 1, MT4
[6] = tested on: Human immunodeficiency virus 1; assay: Selectivity ratio of CC50/EC50; type: functional
How it was run: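 Ratio of CC50 (MTT viability of mock-infected MT-4 cells) to EC50 (MTT-based 50% protection of HIV-1-infected MT-4 cells from cytopathicity), both determined in parallel.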

[7] = tested on: MT4; assay: Anti-HIV activity to protect MT-4 cells from HIV-1 induced cytopathogenicity by MTT method Y181C; type: functional, cell-based; settings: Homo sapiens
How it was run: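 Acutely infected MT-4 cells (1 × 10^4/well) exposed to serial compound dilutions, then HIV-1 (wt IIIB from H9/IIIB supernatant, or Y181C mutant NIH N119) at inoculum giving full cytopathicity by day 4; 37 °C incubation; viability read by MTT. EC50 = µM giving 50% protection from virus-induced cytopathicity; mean ± SE of three experiments.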

[8] = target: Human immunodeficiency virus type 1 reverse transcriptase (Human immunodeficiency virus 1, UniProt Q72547); assay: Activity to inhibit HIV-1 Reverse transcriptase activity in WT IIIB
How it was run: (§2)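 Purified recombinant RT (wt or K103N mutant) assayed for RNA-dependent DNA polymerase activity. Buffer: 50 mM Tris-HCl pH 7.8, 80 mM KCl, 6 mM MgCl2, 1 mM DTT, 0.1 mg/mL BSA. Template:primer was poly(rC)-oligo(dG)12-18 at 0.5 OD260 unit/mL, with [3H]dGTP. Incubated 30 min at 37 °C; acid-insoluble radioactivity counted on glass-fibre filters. IC50 reported as mean of two experiments.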

[9] = tested on: C8166; assay: Anti-HIV activity to reduce the amount of p24 in C8166 cells infected with efavirenz resistance strain; type: functional, cell-based; settings: Homo sapiens; how it was run: as §1
[10] = target: Human immunodeficiency virus type 1 reverse transcriptase (Human immunodeficiency virus 1, UniProt Q72547, K103N); assay: Activity to inhibit HIV-1 Reverse transcriptase activity in K103N; how it was run: as §2
[11] = tested on: MT-4 (Homo sapiens); assay: Anti-HIV activity to protect MT-4 cells from cytopathogenicity induced by HIV-1 K103N-Y181C (MTT method); remark: listed apart in the source

Cc1cccc(S(=O)(=O)c2c(C(N)=O)[nH]c3ccc(Cl)cc23)c1
EC90 [1]: 5 nM | EC90 [2]: 260 nM | CC50 [3]: > 200000 nM | EC50 [4]: 7000 nM | EC50 [5]: 1 nM | Selectivity index [6]: >200000 | EC50 [7]: 6 nM

Cc1ccccc1S(=O)(=O)c1c(C(N)=O)[nH]c2ccc(Cl)cc12
EC90 [1]: 5 nM | EC90 [2]: 2600 nM | CC50 [3]: > 200000 nM | EC50 [4]: 10000 nM | EC50 [5]: 1 nM | Selectivity index [6]: >200000

NC(=O)c1[nH]c2ccc(Cl)cc2c1S(=O)(=O)c1ccccc1 [L-737126]
IC50 [8]: 25 nM | EC90 [9]: 900 nM | EC90 [1]: 7 nM | CC50 [3]: 45000 nM | IC50 [10]: > 5000 nM | EC50 [5]: 1 nM | Selectivity index [6]: 45000

Cc1ccc(S(=O)(=O)c2c(C(N)=O)[nH]c3ccc(Cl)cc23)cc1
IC50 [8]: 72 nM | EC90 [1]: 10 nM | CC50 [3]: > 200000 nM | IC50 [10]: > 5000 nM | EC50 [5]: 3 nM | Selectivity index [6]: >66667 | EC50 [7]: 20 nM | EC50 [11]: > 100000 nM
